Type in all cases: functional
The subject of one assay is HT-29. Kind of assay: Growth inhibition of human HT-29 cells after 48 hrs by sulforhodamine B assay. The following applies: HT-29, 48 h.
A further assay has as its system 786-0. Description: Growth inhibition of human 786-0 cells after 48 hrs by sulforhodamine B assay. The conditions noted are these: 786-0, 48 h.
Assay [1] can be described thus: Antioxidant activity assessed as scavenging of DPPH at 160 uM after 30 mins by spectrophotometry. On the technique in general: DPPH is a stable violet radical that fades when it is reduced.
The subject of another assay is NCI-H460. Description: Growth inhibition of human NCI-H460 cells after 48 hrs by sulforhodamine B assay. The conditions noted are these: NCI-H460, 48 h. For orientation: The SRB assay estimates cell density from bound dye.
Another assay has as its system PC-3. Kind of assay: Growth inhibition of human PC3 cells after 48 hrs by sulforhodamine B assay. The conditions noted are these: PC-3, 48 h.
In the next assay the test system is U-251. Description: Growth inhibition of human U251 cells after 48 hrs by sulforhodamine B assay. The conditions noted are these: U-251, 48 h.
A further assay relates to OVCAR-3. Description: Growth inhibition of human OVCAR3 cells after 48 hrs by sulforhodamine B assay. The conditions noted are these: OVCAR-3, 48 h.
A short description of assay [2]: Growth inhibition of human NCI-ADR-RES cells after 48 hrs by sulforhodamine B assay.
A short description of assay [3]: Antioxidant activity assessed as concentration required to scavenge 50% superoxide anions after 10 mins by spectrophotometry.
The nature of assay [4]: Antioxidant activity assessed as concentration required for 50% DPPH scavenging activity after 30 mins by spectrophotometry relative to monastrol.
The nature of assay [5]: Antioxidant activity assessed as concentration required for 50% DPPH scavenging activity after 30 mins by spectrophotometry.
Assay [6] in a line: Antioxidant activity assessed as scavenging of DPPH at 24.2 uM up to 10 mins by spectrophotometry. A digest of the protocol: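 Kinetic run: reaction medium with 10 nmol DPPH radicals in ethanol and compound at the stated concentration, DPPH scavenging followed over time up to 10 min. Three independent experiments, each in triplicate.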

The source of these data is ChEMBL document CHEMBL2010753, “Free radical scavenging and antiproliferative properties of Biginelli adducts” (2012).

≈ marks a conversion by molar mass, not a printed value. Calls of active or inactive are those of the source. The rule behind the calls is not given here.

As a reminder, the GI50 is the concentration that inhibits growth by half. On to `CCOC(=O)C1=C(C)NC(=O)NC1c1ccc(F)cc1` (configuration not stated), for which the GI50 came out at 25.3 µg/mL (≈ 90.9 µM) with HT-29; 24.7 µg/mL (≈ 88.8 µM) with 786-0; 28.1 µg/mL (≈ 101 µM) in the assay on NCI-H460; 3.1 µg/mL (≈ 11.1 µM) in the assay on PC-3; 23.5 µg/mL (≈ 84.4 µM) in the assay on U-251; 27.1 µg/mL (≈ 97.4 µM) in the assay with OVCAR-3. Further, the GI50 in assay [2] was found to be 3.6 µg/mL (≈ 12.9 µM). For the same molecule, in assay [1], the result was inactive.
On to `CCOC(=O)C1=C(C)NC(=O)NC1c1cccc(O)c1` (configuration not stated), for which the GI50 in the assay on HT-29 came to 27.1 µg/mL (≈ 98.1 µM); in the assay on 786-0, 26.3 µg/mL (≈ 95.2 µM); in the assay with NCI-H460, 42 µg/mL (≈ 152 µM); with PC-3 it was 34.7 µg/mL (≈ 126 µM); in the assay on U-251, 5.1 µg/mL (≈ 18.5 µM); in the assay with OVCAR-3, 6 µg/mL (≈ 21.7 µM). The same molecule returned a GI50 in assay [2] of 11.7 µg/mL (≈ 42.3 µM). In addition, the outcome in assay [1] was inactive.
What is called IC50 is the concentration that inhibits the measured activity by half. On to `CCOC(=O)C1=C(C)NC(=S)NC1c1cc(OC)c(O)c(OC)c1` (configuration not stated), for which the Activity came out at 78 µM in assay [3] and 370 pmol in assay [6]. In addition, the GI50 with HT-29 was 28.2 µg/mL (≈ 80 µM); with 786-0, 13.4 µg/mL (≈ 38 µM); in the assay with NCI-H460, 65.6 µg/mL (≈ 186 µM); in the assay on PC-3, 19 µg/mL (≈ 53.9 µM); with U-251, 0.77 µg/mL (≈ 2.18 µM); in the assay on OVCAR-3, 1.9 µg/mL (≈ 5.39 µM). Further, the 50% growth inhibitory concentration (GI50) in [2] is 25 µg/mL (≈ 70.9 µM). For the same molecule, the outcome in assay [1] was Active. Besides, in [4], the fold change (FC) turned out to be 37. Further, the IC50 in assay [5] was 24.2 µM.
Take `CCCC1NC(=S)NC(C)=C1C(=O)OCC` (configuration not stated): the GI50 in the assay on HT-29 is 50.4 µg/mL (≈ 208 µM); with 786-0, 27.7 µg/mL (≈ 114 µM); in the assay with NCI-H460, 22.5 µg/mL (≈ 92.8 µM); in the assay on PC-3, 42.4 µg/mL (≈ 175 µM); with U-251 it was 29.2 µg/mL (≈ 120 µM); with OVCAR-3 it was 38.1 µg/mL (≈ 157 µM). The molecule also came in with a GI50 in assay [2] of 40.3 µg/mL (≈ 166 µM). Moreover, the outcome in assay [1] was inactive.
Turning to `CCOC(=O)C1=C(C)NC(=O)NC1c1ccc2c(c1)OCO2` (configuration not stated), the concentration for 50% growth inhibition (GI50) in the assay on HT-29 was 29.9 µg/mL (≈ 98.3 µM); with 786-0 it was 26.3 µg/mL (≈ 86.4 µM); in the assay with NCI-H460 it was 48.9 µg/mL (≈ 161 µM); with PC-3 it was 83.1 µg/mL (≈ 273 µM); in the assay with U-251, 34.9 µg/mL (≈ 115 µM); in the assay with OVCAR-3, 32.4 µg/mL (≈ 106 µM). The GI50 in [2] was found to be 15.5 µg/mL (≈ 50.9 µM). The outcome in [1] was inactive.
With `CCOC(=O)C1=C(C)NC(=O)NC1c1ccc(OC)cc1` (configuration not stated), the GI50 in the assay with HT-29 was 28.3 µg/mL (≈ 97.5 µM); in the assay on 786-0 it was 24.8 µg/mL (≈ 85.4 µM); in the assay on NCI-H460, greater than 250 µg/mL; in the assay on PC-3 it was 26.5 µg/mL (≈ 91.3 µM); with U-251 it was 11.6 µg/mL (≈ 40 µM); in the assay with OVCAR-3 it was 8 µg/mL (≈ 27.6 µM). The 50% growth inhibitory concentration (GI50) in assay [2] came to 5.7 µg/mL (≈ 19.6 µM). Also, in assay [1], the outcome was inactive.
`CCOC(=O)C1=C(C)NC(=O)NC1c1ccc(O)c(OC)c1` (configuration not stated): the 50% growth inhibitory concentration (GI50) was 28.1 µg/mL (≈ 91.7 µM) in the assay on HT-29; 17.5 µg/mL (≈ 57.1 µM) in the assay on 786-0; 126 µg/mL (≈ 410 µM) in the assay on NCI-H460; 46.3 µg/mL (≈ 151 µM) in the assay with PC-3; 4.5 µg/mL (≈ 14.7 µM) in the assay with U-251; 1.7 µg/mL (≈ 5.55 µM) in the assay on OVCAR-3. In assay [2], this molecule showed a GI50 of 0.25 µg/mL (≈ 0.816 µM). Besides, the Activity in assay [1] was 65%. Further, the IC50 in assay [5] turned out to be 105 µM.
In the case of `CCOC(=O)C1=C(C)NC(=S)NC1C1CCCCC1` (configuration not stated), the 50% growth inhibitory concentration (GI50) amounted to 25.2 µg/mL (≈ 89.2 µM) in the assay with HT-29; 4.2 µg/mL (≈ 14.9 µM) in the assay with 786-0; 3.5 µg/mL (≈ 12.4 µM) with NCI-H460; 0.46 µg/mL (≈ 1.63 µM) in the assay on PC-3; 25.2 µg/mL (≈ 89.2 µM) in the assay on U-251; 2.2 µg/mL (≈ 7.79 µM) in the assay on OVCAR-3. In addition, in [2], halving of growth (GI50) required 24.1 µg/mL (≈ 85.3 µM). Moreover, in [1], the result was inactive.
For `CCOC(=O)C1=C(C)NC(=S)NC1c1ccc(F)cc1` (configuration not stated), the 50% growth inhibitory concentration (GI50) came out at 26.5 µg/mL (≈ 90 µM) in the assay with HT-29; 24.5 µg/mL (≈ 83.2 µM) in the assay with 786-0; 14.2 µg/mL (≈ 48.2 µM) in the assay on NCI-H460; 1.7 µg/mL (≈ 5.78 µM) with PC-3; 28.3 µg/mL (≈ 96.1 µM) in the assay on U-251; 24.7 µg/mL (≈ 83.9 µM) with OVCAR-3. In assay [2], this molecule yielded a 50% growth inhibitory concentration (GI50) of 26.1 µg/mL (≈ 88.7 µM). Further, the result in assay [1] was inactive.
For `CCOC(=O)C1=C(C)NC(=O)NC1c1ccc(SC)cc1` (configuration not stated), the 50% growth inhibitory concentration (GI50) with HT-29 was found to be 10.2 µg/mL (≈ 33.3 µM); with 786-0, 2.5 µg/mL (≈ 8.16 µM); with NCI-H460 it was 3.6 µg/mL (≈ 11.7 µM); in the assay on PC-3, 9.5 µg/mL (≈ 31 µM); with U-251, 8 µg/mL (≈ 26.1 µM); in the assay with OVCAR-3, 10 µg/mL (≈ 32.6 µM). Moreover, in [2], halving of growth (GI50) required 2.7 µg/mL (≈ 8.81 µM). In addition, the outcome in [1] was inactive.
As to `COc1cccc2c1C(=O)c1c(O)c3c(c(O)c1C2=O)C[C@@](O)(C(=O)CO)C[C@@H]3O[C@H]1C[C@H](N)[C@H](O)[C@H](C)O1` [DOXORUBICIN], the GI50 in the assay on HT-29 is 0.27 µg/mL (≈ 0.497 µM); in the assay with 786-0 it was 0.18 µg/mL (≈ 0.331 µM); with NCI-H460, less than 0.025 µg/mL; in the assay on PC-3, 0.24 µg/mL (≈ 0.442 µM); with U-251, 0.068 µg/mL (≈ 0.125 µM); in the assay with OVCAR-3, 0.27 µg/mL (≈ 0.497 µM). In assay [2], this molecule returned a GI50 of 0.14 µg/mL (≈ 0.258 µM).
